Measured values as given in ChEMBL document CHEMBL2163188, “Discovery of piragliatin--first glucokinase activator studied in type 2 diabetic patients” (J Med Chem, 2012).
Calls of active or inactive are those of the source. The rule behind the calls is not given here.

Key:
[1] = molecular target: T1, Hexokinase-4 (Homo sapiens) (UniProt P35557); test: Activation of human recombinant glucokinase assessed as concentration required for 1.5 fold increase in enzymatic activity
T1 sequence (whole entry): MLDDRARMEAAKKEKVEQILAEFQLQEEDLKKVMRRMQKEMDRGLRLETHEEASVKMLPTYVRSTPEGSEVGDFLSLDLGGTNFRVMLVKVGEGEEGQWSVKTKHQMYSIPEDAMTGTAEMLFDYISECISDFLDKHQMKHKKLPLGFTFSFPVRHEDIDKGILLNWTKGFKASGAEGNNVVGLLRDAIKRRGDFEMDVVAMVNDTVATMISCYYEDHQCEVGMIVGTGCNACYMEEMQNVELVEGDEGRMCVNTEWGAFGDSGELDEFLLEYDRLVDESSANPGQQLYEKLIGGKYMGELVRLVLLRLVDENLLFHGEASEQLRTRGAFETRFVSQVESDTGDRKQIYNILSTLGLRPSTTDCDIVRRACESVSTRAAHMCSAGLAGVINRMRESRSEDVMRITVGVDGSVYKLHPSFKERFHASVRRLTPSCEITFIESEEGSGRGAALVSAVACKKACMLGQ
Outline: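 Human recombinant GK; activator at fixed concentrations from ∼0.010 to 30 μM, each in duplicate, with glucose held at 5 mM. SC1.5 is the activator concentration giving a 1.5-fold rise in enzymatic activity over untreated GK. Assay CV was about 15%.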

Mus musculus = test: Antidiabetic activity in po dosed DIO C57Bl/6J mouse assessed as reduction of fasting and postprandial glucose level administered 1 hr before glucose challenge by OGTT; assay type: functional, organism-based
Outline: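 Male DIO C57Bl/6J mice were fasted overnight and dosed orally at 5, 10 or 15 mg/kg in Gelucire44/14:ethanol:PEG400 (4:66:30 v/w/v). An oral glucose challenge of 1 g/kg followed 1 h later. Tail-snip blood glucose was read on a YSI analyzer up to 120 min. Food was withheld throughout; n = 6 per time point; means ± SD; Student's t test.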

Liver microsomes = test: Drug degradation in human liver microsomes assessed as formation of metabolite 2 level at 20 uM after 30 mins by LCMS/MS analysis; assay type: ADME, Microsome; conditions: 0.5 h
Outline: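 Pooled human liver microsomes at 1 or 2 mg/mL protein in 0.1 M potassium phosphate pH 7.4 with 3 mM MgCl2, 1 mM EDTA and 1 mM NADPH. Substrate was 20 μM C-14 labelled compound, with 1% methanol final. Incubation ran 30 min after a 5 min preincubation and was stopped with ice-cold methanol or 50% aqueous TFA.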

SMILES	Activity [1] [µM]	Activity (Mus musculus)	Drug metabolism (Liver microsomes) [ng/mL]
CS(=O)(=O)c1ccc([C@@H](CC2CCCC2)C(=O)Nc2cnccn2)cc1Cl	0.14	Active	
CS(=O)(=O)c1ccc([C@@H](CC2CCC(O)C2)C(=O)Nc2cnccn2)cc1Cl (mixture of isomers)	2.37		
CS(=O)(=O)c1ccc([C@@H](CC2CCCC2=O)C(=O)Nc2cnccn2)cc1Cl (mixture of isomers)	0.19		
CS(=O)(=O)c1ccc([C@@H](CC2CCCC2O)C(=O)Nc2cnccn2)cc1Cl (mixture of isomers)	2.73		
CS(=O)(=O)c1ccc(C(CC2CCCC2)C(=O)Nc2ncc(Br)s2)cc1 (racemic)	0.135		42.7
CS(=O)(=O)c1ccc(C(CC2CCCC2)C(=O)Nc2ncc(C(N)=O)s2)cc1 (racemic)	0.734		< 10
CNC(=O)c1cnc(NC(=O)C(CC2CCCC2)c2ccc(S(C)(=O)=O)cc2)s1 (racemic)	1.4		< 10
CS(=O)(=O)c1ccc(C(CC2CCCC2)C(=O)Nc2ncc([N+](=O)[O-])s2)cc1 (racemic)	4.17		< 10
CS(=O)(=O)c1ccc(C(CC2CCCC2)C(=O)Nc2nc(CCO)cs2)cc1 (racemic)	0.667		167.3
CS(=O)(=O)c1ccc(C(CC2CCCC2)C(=O)Nc2nc(CO)cs2)cc1 (racemic)	0.48		88.7
CS(=O)(=O)c1ccc(C(CC2CCCC2)C(=O)Nc2ncc(Cl)s2)cc1 (racemic)	0.148		48
CS(=O)(=O)c1ccc(C(CC2CCCC2)C(=O)Nc2ccc3ccccc3n2)cc1 (racemic)	1.38		
CS(=O)(=O)c1ccc(C(CC2CCCC2)C(=O)Nc2ccc3ccccc3n2)cc1Cl (racemic)	0.12		
CS(=O)(=O)c1ccc(C(CC2CCCC2)C(=O)Nc2ccccn2)cc1 (racemic)	1.21		
